High-throughput results deposited in PubChem BioAssay by several laboratories.
hDAT+cocaine: changed human dopamine transporter uptake under cocaine IC80; Q01959; LLC-PK1 hDAT cells, [14C]-dopamine uptake with cocaine IC80; actives deviate in either direction; B-score at 10 µM; hit rate 1.3% among 110,000; AID 449768;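 active = Z score or B-score, a plate-position-corrected score, falls beyond the plate's 99.7% confidence bounds, in either direction; inactive = both scores lie inside the 99.7% bounds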;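 also: scored against the spread of the other compound wells on the same plate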
Target sequence (Q01959 whole entry, looked up): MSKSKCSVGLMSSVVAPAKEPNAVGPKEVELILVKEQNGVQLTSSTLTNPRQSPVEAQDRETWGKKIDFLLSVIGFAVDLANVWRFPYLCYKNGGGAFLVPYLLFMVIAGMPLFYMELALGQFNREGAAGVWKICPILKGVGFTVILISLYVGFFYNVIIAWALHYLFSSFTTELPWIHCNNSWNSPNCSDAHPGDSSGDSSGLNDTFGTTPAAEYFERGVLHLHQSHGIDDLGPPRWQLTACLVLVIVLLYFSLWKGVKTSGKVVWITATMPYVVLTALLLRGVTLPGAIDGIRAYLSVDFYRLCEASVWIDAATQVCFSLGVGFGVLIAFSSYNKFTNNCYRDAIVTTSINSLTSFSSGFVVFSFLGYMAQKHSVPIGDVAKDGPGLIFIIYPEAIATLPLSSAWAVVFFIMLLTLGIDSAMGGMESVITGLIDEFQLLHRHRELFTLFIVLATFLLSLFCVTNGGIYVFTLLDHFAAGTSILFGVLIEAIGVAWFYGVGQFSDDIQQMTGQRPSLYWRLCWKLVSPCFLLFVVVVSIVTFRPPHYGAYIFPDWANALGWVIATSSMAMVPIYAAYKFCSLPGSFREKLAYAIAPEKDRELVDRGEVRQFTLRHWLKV
WT yeast gro inh: growth inhibition of WT yeast, mitochondrial fusion screen | mitochondrial fusion phenotypic screen, WT strain | inhibition, % at 10 µM | hit rate 2.1% among 190,000; in the data active = inhibition above about 58%; tested in S. cerevisiae
BB579 growth dn: yeast BB579 growth reduction in restrictive medium; S. cerevisiae BB579 growth, OD615, 48 h; inhibition, % at 10 µM; hit rate 0.51% among 140,000;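 active = inhibition above a set limit, 3 SD over the mean compound inhibition, cut at about 44% in these data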
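System: Saccharomyces cerevisiae DeaD strain BB579, replicative lifespan model yeast. Buffer or medium: restrictive glucose-based CSMM-D medium. Doses: one dose, 10 µM compound with 0.25% DMSO. Timing: 4 h preincubation and 48 h exposure at 30 °C. Detection: turbidity as optical density at 615 nm. Benchmarks: amphotericin B 10 µg/mL, positive.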
Yeast life ext: extends the lifespan of yeast; hit rate 0.68% among 130,000; inhibition of the nicotinamide effect, % at 10 µM; S. cerevisiae growth with nicotinamide, OD615; deaD strain in restrictive glucose medium;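 active = inhibition above a set limit, placed 3 SD over the median of all compounds, cut at about 26% in these data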;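 also: 0% = nicotinamide-treated wells and 100% = cells grown without nicotinamide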
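Assay system: DeaD-strain S. cerevisiae. Medium: CSMM-D glucose medium, restrictive. Reagent: nicotinamide, 1.5 mM, co-present with compound. Compound: 10 µM single point, 0.25% DMSO. Schedule: culture preincubation 4 h, compound exposure 48 h, both 30 °C. Detection: absorbance at 615 nm.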
RAM inhibit: yeast RAM network inhibition; hit rate 1.8% among 190,000; S. cerevisiae dse1pr::URA3 reporter, 5-FOA growth OD615, 2 d; analog-sensitive cbk1-as2 kinase mutant strain; AID 868; inhibition, % at 50 µM;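 active = inhibition above a set limit, 3 SD over mean compound inhibition, cut at about 8.4% in these data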;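 also: 0% = DMSO-only wells with no growth and 100% = 10 µM 1-NA-PP1 full growth; inhibition rescues growth on 5-FOA so higher OD means more RAM inhibition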
Measles CPE: protection of cells from measles virus; Measles virus-infected cells, CPE protection, absorbance; protection (pct of control), % at 4 µM; hit rate 1.5% among 140,000; AID 841; in the data active = protection mostly above about 24%, no sharp cut-off; inactive = mostly below about 26%
* = called active by the depositor; · = no result shown. The list is not random: actives were taken first. Their share in the collection is about 6.1%.

SMILES | hDAT+cocaine | WT yeast gro inh | BB579 growth dn | Yeast life ext | RAM inhibit | Measles CPE
CCc1ccc(N2CC(C(=O)Nc3nccs3)CC2=O)cc1 (stereo unspecified) | -0.00323 | 2.3 | -12.7 | -0.9 | 0.5 | 34.6*
CCN(C(=O)COC(=O)c1ccc2c(=O)n3c(nc2c1)CCC3)C1CCS(=O)(=O)C1 (stereo unspecified) | · | -16.2 | · | · | 0.5 | ·
CCS(=O)(=O)Nc1ccc(-c2cc(-c3ccccc3)c3cc(C)ccc3n2)cc1 | · | 89.7* | -41.0 | 1.4 | 0.2 | 31.9
COc1ccc(OC)c(Nc2nc(-c3ccccc3O)nc3ccccc23)c1 | · | -8.7 | · | · | 9.7* | ·
CCOC(=O)c1[nH]c(C)c(CC(C)C)c1C | · | 1.2 | · | · | -0.4 | ·
CCCCNC(=O)C1c2ccccc2C(=O)N(c2ccc(OC)cc2)C1c1ccc(OC)cc1 (stereo unspecified) | -7.84* | -13.1 | -24.5 | -8.7 | 0.4 | 14.3
Cc1cc(Nc2ccccc2)c2c([N+](=O)[O-])ccc(C)c2n1 | · | 70.9* | 2.4 | -4.6 | 0.7 | 10.6
Cc1cc(N2CCN(C/C=C/c3ccccc3)CC2)n2ncnc2n1 | -0.0726 | -9.4 | -63.0 | -0.3 | 1.5 | 32.0*
COc1ccc(N(CC(=O)NCc2ccco2)S(=O)(=O)c2ccccc2)cc1 | · | -11.1 | · | · | -0.8 | ·
COc1cccc(Nc2nc(NCC3CCCO3)c3ccccc3n2)c1 (stereo unspecified) | 0.0839 | 39.9 | -49.0 | -13.8 | 1.9 | 23.0
OC1CCN(c2c3c(nc4cc(-c5ccc(F)cc5)nn24)CCC3)CC1 | 1.46 | 8.1 | -4.1 | -1.8 | 0.3 | 17.0
CCOC(=O)C1=C(CC)Nc2ccccc2N/C1=N\S(=O)(=O)c1ccc(C(=O)OCC)cc1 | · | -0.8 | · | · | 9.3* | ·
C#CCn1c(=NC(=O)c2cc(-c3cccs3)nc3ccccc23)sc2cc(S(N)(=O)=O)ccc21 | · | 4.2 | -27.7 | 3.0 | 9.7* | 4.8
O=C(Nc1nc2ccccc2n1CCOc1ccccc1)c1ccco1 | 2.28* | 56.4 | -69.8 | -1.3 | 3.6 | 2.6
Cc1cc([N+](=O)[O-])nn1CCCC(=O)N1CCN(c2ccccc2)CC1 | · | 7.0 | -14.1 | -5.9 | 1.2 | 17.4
CCc1ccc(Cc2cnc(NC(=O)C3=NCCN3)s2)cc1 | · | 36.7 | · | · | 0.5 | ·
Cc1cccc(/C=N/NC(=O)Cn2nccc2C)n1 | · | -6.0 | 8.6 | 6.0 | 0.5 | 8.1
Cc1c(-n2cc(C(=O)O)c(=O)c3cc(F)c(N4CCCC(O)C4)c(F)c32)c(=O)n(-c2ccccc2)n1C (stereo unspecified) | · | -5.6 | · | · | 0.8 | ·
CCOC(=O)c1cnn2cc(-c3[nH]ncc3[N+](=O)[O-])cnc12 | · | -0.8 | -20.5 | 1.5 | 2.2 | 33.4*
CCn1c(SCc2nnc(-c3ccccc3)o2)nnc1-c1ccc(S(=O)(=O)N2CCCC2)cc1 | 0.0121 | -7.9 | -10.1 | -3.9 | 0.8 | 55.5*
CCOc1ccccc1NC(=O)CSCC(=O)Nc1ccccc1 | 0.441 | 14.0 | -51.0 | -15.7 | 0.9 | 2.1
COc1ccccc1-c1cc(C(=O)N2CCCc3ccccc32)no1 | · | 37.0 | · | · | 8.2 | ·
O=C(CCSc1nnc(-c2ccncc2)o1)Nc1ccc(Cl)cc1 | 0.974 | -23.0 | 85.6* | -11.7 | 0.6 | 25.8
O=C1N2CCCc3cccc(c32)C12Nc1ccccc1S2 (stereo unspecified) | 0.559 | 11.4 | -55.0 | 1.9 | 0.6 | 15.5
Cc1cc(-c2ccccc2)nc(Oc2cccc(C(F)(F)F)c2)c1S(C)(=O)=O | 0.722 | -37.9 | -10.9 | -5.2 | 5.0 | 3.9
SMILES | hDAT+cocaine | WT yeast gro inh | BB579 growth dn | Yeast life ext | RAM inhibit | Measles CPE
CC(C)Sc1oc(-c2ccco2)nc1S(=O)(=O)c1ccccc1 | 0.0562 | 2.9 | -57.7 | 9.7 | 1.6 | 30.1*
Cc1ccccc1N=C1c2ccccc2C(=O)C1[N+](=O)[O-] (stereo unspecified) | · | -3.9 | · | · | 2.5 | ·
Cc1cc(Cl)ccc1NC(=S)NCCC(c1ccccc1)c1ccccc1 | 1.32 | 73.7* | 20.2 | -5.4 | 5.0 | 1.7
Cc1ccc(-c2cc(C(=O)N3CCCc4ccccc43)no2)cc1 | · | 64.4* | · | · | 4.2 | ·
C(=N\N(Cc1ccccc1)c1ccccc1)/c1cccnc1 | · | 74.2* | · | · | 1.6 | ·
COCCN1CCN(c2c3c(nc4cc(-c5cccc(F)c5)nn24)CCC3)CC1 | 1.94 | -17.0 | -11.2 | · | 0.2 | 11.1
COc1ccc2cc(C(=O)O)ccc2c1 | -0.0688 | 8.7 | 83.8* | -28.6 | -1.2 | 1.9
Cn1cccc1C(=O)Nc1nc(-c2ccccn2)cs1 | 0.856 | -1.5 | 46.0* | -19.5 | -0.4 | 5.7
CC1=[N+](C)c2c(ccc3cccnc23)C1(C)C | · | 81.7* | · | · | -1.9 | ·
CCOC(=O)c1sc(NC(=O)CSc2nncn2C)nc1C | · | 7.7 | · | · | 3.4 | ·
C=CCn1c(SCc2nc3ccccc3c(=O)[nH]2)nc2ccccc2c1=O | -0.288 | -6.8 | -43.5 | -4.7 | 0.7 | 22.9
CC(=O)c1ccc(NC(=S)NC(C)CCc2ccccc2)cc1 (stereo unspecified) | · | 34.8 | · | · | 2.2 | ·
COc1ccccc1CCc1nnc(CCC(=O)NCC[C@@H]2C[C@@H]3C=C[C@H]2C3)o1 | · | 8.2 | · | · | 3.5 | ·
O=C1c2ccccc2NC(c2ccc(-c3cccc([N+](=O)[O-])c3)o2)N1O (stereo unspecified) | · | -11.0 | 26.8 | 2.3 | 0.7 | 5.3
COc1ccc(CN2C(=O)N(c3ccc(OC)cc3)C(=O)C2CC(=O)Nc2ccccc2)cc1 (stereo unspecified) | 0.854 | -3.9 | · | · | 9.5* | ·
Oc1c(C(Nc2nc3ccccc3s2)c2ccco2)ccc2cccnc12 (stereo unspecified) | 0.419 | -8.5 | 74.4* | -5.6 | -0.7 | 15.0
COCCNC(=O)/C(C#N)=C/c1c(F)cccc1Cl | · | 42.0 | · | · | -0.8 | ·
O=C(Nc1ccccc1)Nc1cc(Cl)cc(Cl)c1 | -1.82 | 88.9* | -18.0 | -11.0 | 6.0 | 63.1*
COc1cc(C2=CCN(C(C)=O)CC2)ccc1OC(C)=O | -0.968 | · | · | · | · | ·
CC(C)CCNC(=O)C1CC(c2ccccc2[N+](=O)[O-])=NO1 (stereo unspecified) | -0.351 | · | · | · | · | ·
COc1ccc(CNC(=O)CCC(=O)N2CCN(S(=O)(=O)c3ccc(Cl)cc3)CC2)cc1 | · | -5.4 | · | · | 2.6 | ·
O=[N+]([O-])c1ccccc1/C=N/n1c(C2CCCCC2)n[nH]c1=S | · | 58.1* | -37.4 | -0.9 | 1.0 | 11.0
C/C(=N\OC(=O)c1ccc(Cl)cc1)c1nccs1 | -2.76* | 8.3 | 4.1 | -28.4 | 0.4 | 3.7
CN(/C(=N/S(=O)(=O)c1cccs1)c1ccccc1)c1ccccc1 | · | -16.6 | -37.1 | 12.1 | 2.3 | 29.4*
Cc1nnc(SC(C)C(=O)Nc2ccc(S(=O)(=O)N3CCCCCC3)cc2)s1 (stereo unspecified) | 0.475 | -0.7 | -50.5 | -20.9 | 9.2* | 5.2
CC(C)(C)OC(=O)N1CCC2(CC1)Oc1ccc(Cl)cc1C(=O)C21CC(c2ccc(Cl)cc2)=NO1 (stereo unspecified) | 0.0199 | · | · | · | · | ·
O=C(COc1ccccc1)NNC(=S)NC(=O)c1ccccc1 | · | 32.0 | · | · | 1.8 | ·
